Measured values: ChEMBL document CHEMBL4513216, “Probing the Open Global Health Chemical Diversity Library for Multistage-Active Starting Points for Next-Generation Antimalarials” (ACS Infect Dis, 2020)

Assay: Toxicity liver stage against HepG2, at 10uM
Format: cell-based
Parameters: test concentration 10 uM, cell line HepG2-A16-CD81EGFP
Settings: human, HepG2-A16-CD81EGFP cells; read-out: INHIBITION
In short: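 Uninfected HepG2-A16-CD81EGFP cells, 3 × 10^3 per well, 1536-well, plated on prespotted compound at 10 μM final, parasite-free screening media added to match infected plates; puromycin 10 μM positive, DMSO 0.5% negative; run in parallel with 48 h PbLuc assay at 37 °C, 5% CO2; viability by CellTiter-Glo luminescence, normalized to controls.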

Cc1ccc(F)cc1NC(=O)NCC(C)N1CCOCC1 (stereo not given)
cytotoxicity at 10 µM: 2.6%

CN(C)c1nc2sc(C(=O)N3CCN(C(=O)OC(C)(C)C)CC3)cc2s1
cytotoxicity at 10 µM: 1.71%

Cc1ccc(S(=O)(=O)Cc2noc([C@@H]3C[C@@H](O)CN3)n2)cc1
cytotoxicity at 10 µM: -5.78%

CS(=O)(=O)c1ccc(CNC[C@H]2COCc3nc4ccccc4n32)cc1
cytotoxicity at 10 µM: -1.28%

Cn1ccnc1CN1C[C@H]2CN(S(C)(=O)=O)CCN2C1=O
cytotoxicity at 10 µM: -6.04%

O=C(NC1CCCc2c1[nH]c1ccc(F)cc21)c1n[nH]c2c1CCCC2 (stereo not given)
cytotoxicity at 10 µM: 46.4%

O=C(O)C1CCN(c2nc3c(-c4ccccc4F)csc3c(=O)[nH]2)CC1
cytotoxicity at 10 µM: -10%

CN(C)C1COC2(CCN(C(=O)c3cccnc3)CC2)C1 (stereo not given)
cytotoxicity at 10 µM: 3.53%

Cc1ccc(C(=O)N2CCO[C@H]3[C@H](OCCN(C)C)CC[C@@H]32)cn1
cytotoxicity at 10 µM: 4.85%

O=C(CCn1ccc2ccc(Cl)cc21)NCc1ccc(C(=O)O)cc1
cytotoxicity at 10 µM: -0.411%

CCCc1nnsc1C(=O)NCC1CCN(c2ccccn2)CC1
cytotoxicity at 10 µM: -16.7%

COCC1c2nnn(CC3CC3)c2CCN1C(=O)Cc1cccs1 (stereo not given)
cytotoxicity at 10 µM: -15.8%

CCOCC1CN(C(=O)N(C)C)Cc2nn(C)cc21 (stereo not given)
cytotoxicity at 10 µM: -11.9%

O=C(c1cc2cccc(F)c2[nH]1)N1C[C@@H](O)[C@H](N2CCOCC2)C1
cytotoxicity at 10 µM: 0.0453%

CNc1cc(CCNC(=O)C2CCCC2)nc(-c2ccccn2)n1
cytotoxicity at 10 µM: 1.76%

Cc1nnc(N2CCOC(C)(C(=O)N(C)C)C2)c2ccccc12 (stereo not given)
cytotoxicity at 10 µM: 10.4%

Cn1cnc2ccc(NC(=O)CC3CCN(S(C)(=O)=O)CC3)cc21
cytotoxicity at 10 µM: 22.6%

Cn1cc(Cl)c(C(=O)N2CCc3nc4sccc4c(=O)n3CC2)n1
cytotoxicity at 10 µM: -3.04%

COCCN1CCN(Cc2cnc(C)nc2)CC1
cytotoxicity at 10 µM: -22.8%

Cc1nn(C)c(C)c1CN1CCCC1c1nccc(CN(C)C)n1 (stereo not given)
cytotoxicity at 10 µM: -28.1%

O=C(c1cccnc1)N1CCCC(Cc2nccs2)C1 (stereo not given)
cytotoxicity at 10 µM: -2.86%

CC(CNC(=O)c1cc(-n2cccn2)ccn1)Cn1ccnc1 (stereo not given)
cytotoxicity at 10 µM: -3.43%

CC(C)(C)c1ccc2c(c1)CCN2C(=O)c1nc(=O)[nH][nH]1
cytotoxicity at 10 µM: -3.74%

Cc1ccc(CN(C)C(=O)C(C)n2cncn2)o1 (stereo not given)
cytotoxicity at 10 µM: -3.33%

CC(C)c1nc(CN2CCN(C(=O)OC(C)(C)C)C(C)C2)no1 (stereo not given)
cytotoxicity at 10 µM: 1.62%

CCSc1cc(C(=O)NC(C)c2cccc(N3CCOC3=O)c2)ccn1 (stereo not given)
cytotoxicity at 10 µM: 24.1%

CC(C)COC(=O)N1CCCN(C(C)c2nc(C(C)C)no2)CC1 (stereo not given)
cytotoxicity at 10 µM: 6.85%

Cc1nc2n(n1)CC(NCc1ccccc1OCC(=O)N(C)C)CC2 (stereo not given)
cytotoxicity at 10 µM: 7.61%

O=C(Nc1cccs1)N(CCO)CCOCC(F)(F)F
cytotoxicity at 10 µM: 3.84%

Cc1ccc(C)c(S(=O)(=O)NC(=O)COc2cccc(C#N)c2)c1
cytotoxicity at 10 µM: 9.7%

CC(NC(=O)Nc1ccc(OC2CCCC2)cc1)c1nc[nH]n1 (stereo not given)
cytotoxicity at 10 µM: -5.42%

CS(=O)(=O)CCCSc1cccc(C#N)c1
cytotoxicity at 10 µM: -1.38%

CNC(=O)CN1CCN(C(=O)Nc2ccc(Cl)cc2F)CC1
cytotoxicity at 10 µM: 1.41%

Cc1cccc(NC(=O)c2sc(C)nc2C)n1
cytotoxicity at 10 µM: 5.52%

COc1cccc2[nH]cc(CCNC(=O)N3CCOCC3C3CC3)c12 (stereo not given)
cytotoxicity at 10 µM: 12.1%

CCN(C)C(=O)C1(c2ccc(F)cc2F)CCC1
cytotoxicity at 10 µM: -7.74%

Cc1cc(CNC(=O)N2CCN(Cc3ccccc3)C[C@H]2C)on1
cytotoxicity at 10 µM: -131%

O=C(CS(=O)(=O)C1CCCC1)NC1CCCc2cc(OC(F)F)ccc21 (stereo not given)
cytotoxicity at 10 µM: 4.84%

Cc1nccn1CCCNc1ccc(Cl)c(C#N)n1
cytotoxicity at 10 µM: -7.62%

COCC(C)NC(=O)CN1CCCC1 (stereo not given)
cytotoxicity at 10 µM: -7.42%

Cc1ccc(N2CCCC(N3CCC4(CC3)OCCO4)C2=O)cc1 (stereo not given)
cytotoxicity at 10 µM: 6.7%

Cc1n[nH]cc1CNC1(c2ccc(Br)cc2)CC1
cytotoxicity at 10 µM: 13.9%

O=C(NCC1(O)CCSC1)c1cccc(-n2cccn2)c1 (stereo not given)
cytotoxicity at 10 µM: -3.5%

COc1cccc(NC(=O)CNc2ccc(C(=O)N(C)C)c(Cl)c2)c1
cytotoxicity at 10 µM: 6.91%

Cc1ccc(NC(=O)N(C)CC(O)COCCOC(C)C)c(Br)c1 (stereo not given)
cytotoxicity at 10 µM: 11.2%

CC1CN(c2ccc(C#N)cn2)CCN1c1ccc2nncn2n1 (stereo not given)
cytotoxicity at 10 µM: 1.42%

O=C(NCC(O)C1CC1)Nc1cnn(Cc2ccccc2)c1 (stereo not given)
cytotoxicity at 10 µM: 4.85%

Cc1cccn2cc(C[S+]([O-])Cc3noc(C(C)C)n3)nc12 (stereo not given)
cytotoxicity at 10 µM: 6.13%

CCCc1nc(CNc2ccc(F)c(F)c2)no1
cytotoxicity at 10 µM: 8.93%

Cc1cc(C)n(-c2cncc(NCCNC(=O)CC3CCCC3)n2)n1
cytotoxicity at 10 µM: -5.71%

Cc1cc(S(=O)(=O)Nc2cccc(-n3cccc3)c2)sc1C(=O)O
cytotoxicity at 10 µM: -2.23%

CNC(=O)CS(=O)(=O)Cc1coc(-c2ccc(F)cc2)n1
cytotoxicity at 10 µM: -9.44%

Cc1noc(C(C)C)c1C(=O)N1CCOCC1CC(=O)c1ccco1 (stereo not given)
cytotoxicity at 10 µM: 2.09%

Cc1cccc(CNCc2c(C)nn(C)c2N2CCOCC2)n1
cytotoxicity at 10 µM: -10.9%

CCc1ccc(C(=O)Nc2ccc(CC3CC(=O)NC3=O)cc2)cc1 (stereo not given)
cytotoxicity at 10 µM: -13.5%

Cc1cnn(CC2CN(CCc3ccncc3)CCO2)c1 (stereo not given)
cytotoxicity at 10 µM: -13.6%

CO[C@@H]1CC[C@H]2[C@H]1OCCN2C(=O)c1nn(C)c2ccccc12
cytotoxicity at 10 µM: 1.31%

Cc1nc(CN2CCO[C@@H]3CN(C(=O)CN(C)C)CC[C@@H]3C2)cs1
cytotoxicity at 10 µM: -0.587%

CCc1ccc(CN2CCN(c3cccc(OC)c3)C(=O)C2)nc1
cytotoxicity at 10 µM: 1.76%

Cn1ccnc1-c1ccc(NCC2COc3ccccc3O2)nn1 (stereo not given)
cytotoxicity at 10 µM: 3.31%

C[C@@H]1CN(C(=O)c2nc3ccc(Cl)cn3c2-c2ncc[nH]2)C[C@H](C)O1
cytotoxicity at 10 µM: -6.01%

Cc1noc(C)c1CN1C[C@@H](NC(=O)N(C)C)[C@H](C(C)C)C1
cytotoxicity at 10 µM: 5.35%

COc1ccc2[nH]nc(CN3CCC(C(C)N(C)C)CC3)c2c1 (stereo not given)
cytotoxicity at 10 µM: -1.45%

COc1ccccc1C1CNC(=O)c2nc(-c3c(C)n[nH]c3C)[nH]c2C1 (stereo not given)
cytotoxicity at 10 µM: -8%

CCC(O)Cn1cc(C2=CCN(Cc3ccc(OC)cc3)CC2)cn1 (stereo not given)
cytotoxicity at 10 µM: -3.94%

N[C@@H]1CC[C@H](C(=O)NCCc2nc(-c3ccccc3)cs2)C1
cytotoxicity at 10 µM: -11.3%

CC(C)OC(=O)N1CCC(c2nnc(Cn3ccnc3)n2C)CC1
cytotoxicity at 10 µM: -120%

O=C(COCC(F)(F)C(F)F)N1CCC2(CCCN(CCO)C2=O)C1 (stereo not given)
cytotoxicity at 10 µM: 8.77%

COc1nccnc1N1CCC2(CCCN(C(C)C)C2=O)C1 (stereo not given)
cytotoxicity at 10 µM: 2.57%

CC(C)N1CC2(CCCN(c3ccccn3)C2)CCC1=O (stereo not given)
cytotoxicity at 10 µM: -0.608%

Cc1ccc(CC(=O)N2C[C@@H](CN(C)C)[C@@H](CO)C2)cc1C
cytotoxicity at 10 µM: -14%

NC(=O)C1CCCN(C(=O)c2ccc(-n3ccnc3)cc2)C1 (stereo not given)
cytotoxicity at 10 µM: -4.4%

CCc1nc(NC(=O)NCCc2cccc(C)n2)nn1C
cytotoxicity at 10 µM: 2.48%

OCCN1CCc2[nH]nc(C(c3ccccc3)c3ccccc3)c2C1
cytotoxicity at 10 µM: -2.98%

O=C(C1CC(=O)N(C2CC2)C1)N1CCN(CCn2cccc2)CC1 (stereo not given)
cytotoxicity at 10 µM: -12%

CC(c1ccccc1)n1c(SCC(=O)O)nnc1-c1ccccc1Cl (stereo not given)
cytotoxicity at 10 µM: 1.31%

CCS(=O)(=O)c1ccccc1N1CCC(NC(=O)C2CC2)CC1
cytotoxicity at 10 µM: -1.58%

CCCC(C)N(C)C(=O)c1nc(S(C)(=O)=O)n2ccccc12 (stereo not given)
cytotoxicity at 10 µM: -8.16%

Cn1cc(CCNCc2cc(Cl)c3c(c2)OCCO3)cn1
cytotoxicity at 10 µM: -9.69%

Cc1noc(C)c1CC(=O)NCc1ccnc(OCC(F)(F)F)c1
cytotoxicity at 10 µM: -7.83%

COc1ccc(C)cc1C(=O)N1CCCC(n2nc(C)nc2C)C1 (stereo not given)
cytotoxicity at 10 µM: -5.68%

O=C(CCCN1C(=O)CCC1=O)NCC1(c2ccccc2)CCC1
cytotoxicity at 10 µM: -17.1%

CC(NC(=O)NCCn1ccnc1)c1ccc2c(c1)OCCCO2 (stereo not given)
cytotoxicity at 10 µM: -7.27%

CN(Cc1nnc(C2CC2)o1)C1CCCN(c2cccnn2)C1 (stereo not given)
cytotoxicity at 10 µM: -10.7%

CC(C)(C)c1cc(NC(=O)CN2CCc3cncnc3C2)on1
cytotoxicity at 10 µM: -8.78%

CCOCCN1CCN(Cc2cccc(C(=O)N(C)C)c2)CC1C (stereo not given)
cytotoxicity at 10 µM: 3.57%

O=C(c1ccc2c(c1)OCO2)N1CCCC(n2ccnc2)C1 (stereo not given)
cytotoxicity at 10 µM: -7.6%

Cc1cnn(CC2CCCN2Cc2noc(C(C)(C)C)n2)c1 (stereo not given)
cytotoxicity at 10 µM: -10.7%

COc1cccc(S(=O)(=O)NC(=O)CCC2CCCO2)c1 (stereo not given)
cytotoxicity at 10 µM: -14.7%

COc1ccc(COCC(=O)N2CCCC(n3cncn3)C2)cc1 (stereo not given)
cytotoxicity at 10 µM: -11.1%

CC(C)c1n[nH]c(C2CN(Cc3nnc(C4CC4)o3)CCO2)n1 (stereo not given)
cytotoxicity at 10 µM: -10.1%

Cc1csc(N2CCCN(C(=O)c3cnns3)CC2)n1
cytotoxicity at 10 µM: 5.92%

CCOc1nnc(CNC2CCCN(c3ccc(C)nn3)C2)s1 (stereo not given)
cytotoxicity at 10 µM: -9.31%

COCc1ccccc1CNCc1c(C)nn(C)c1N(C)C
cytotoxicity at 10 µM: -8.45%

CCOc1c(CNCCCn2ccnc2)cc(Cl)cc1OC
cytotoxicity at 10 µM: -3.88%

O=C(C1CCCC1)N1CCCC2(CCN(c3cnccn3)CC2)C1
cytotoxicity at 10 µM: 9.53%

O=C(NCC1CC1)[C@@H]1CCO[C@@H]2CCN(Cc3ccsc3)C[C@H]21
cytotoxicity at 10 µM: -76.5%

CCc1ncnc2c1CCN(Cc1ccccn1)CC2
cytotoxicity at 10 µM: 1.39%

CC(C)c1nn(C)c(N(C)C)c1CNCc1ccccc1CO
cytotoxicity at 10 µM: -9.89%

CC(=O)N1[C@H](CN(C)C)C[C@@H]2CN(C(=O)c3cccn3C)CC[C@@H]21
cytotoxicity at 10 µM: 2.53%

O=C1CC2(CCN(CCO)C2)CN1c1cccc(F)c1 (stereo not given)
cytotoxicity at 10 µM: -149%

O=C(NCc1cccnc1)[C@@H]1C[C@@H]2CCN(c3ncc(F)cn3)C[C@@H]2O1
cytotoxicity at 10 µM: -72.1%

CCCN1CCc2[nH]nc(C(=O)N3CCNC(=O)C3)c2C1
cytotoxicity at 10 µM: 14.9%

CCN1CCC2(CC1)CC(NC(=O)c1ccnnc1)c1ccccc12 (stereo not given)
cytotoxicity at 10 µM: -6.9%

Cn1nc(Cn2ccnc2)c2c1CN(Cc1ccoc1)C2
cytotoxicity at 10 µM: 0.319%

CN1Cc2ccccc2CC2(CCN(CCO)CC2)C1=O
cytotoxicity at 10 µM: -6.58%

COCC1CN(C(=O)COc2ccccc2C)Cc2ncn(C)c21 (stereo not given)
cytotoxicity at 10 µM: -2.17%

CNC(=O)C1CCC2(CCNCC2)C1 (stereo not given)
cytotoxicity at 10 µM: 6.41%

CN1C(=O)CC(c2cnn(C)c2)C12CCN(CC1CCOCC1)CC2 (stereo not given)
cytotoxicity at 10 µM: -3.19%

CN(C)CCN1CCC2[C@@H]1CCN2Cc1ccc2c(c1)OCO2 (stereo not given in full)
cytotoxicity at 10 µM: -4.28%
